NS3 helicase inh – inhibitors of HCV NS3 helicase, primary screen, biochemical, Cy5 molecular beacon fluorescence. Hepatitis C virus NS3 helicase. NS3 helicase DNA unwinding. inhibition, % at 10.9 µM. actives 0.56% (n = 290,000). AID 1800, 2009;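 active = inhibition above the mean of all tested compounds plus 3 SD, set per campaign, cut at about 35% in these data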
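Measured by: Cy5 fluorescence, 0 and 60 min reads / Assay system: NS3 helicase fragment of HCV / Control set: low DMSO, high thioflavine S at 110 µM / Times: 1 h reaction at 25 °C, ATP-initiated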
EBNA-1 inh – EBNA-1 DNA-binding inhibitors, primary screen, biochemical, fluorescence polarization; actives 0.34% (n = 300,000); inhibition, % at 14.8 µM; in the data active = inhibition above about 28%
DNA FID counter-1 – compounds displacing fluorescent DNA intercalator, primary screen, artefact control for HCV NS3 helicase inhibitor project, biochemical, FID fluorescence; AID 1845, 2009; actives 0.17% (n = 290,000); DNA fluorescent intercalator displacement; inhibition, % at 7.9 µM;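 note: higher means more ethidium bromide displaced from hairpin DNA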
ZTA counter – ZTA (EBV) inhibition in EBNA-1 counter-screen; P03206; ZTA-DNA binding, fluorescence polarization; inhibition, % at 11 µM; actives 0.15% (n = 320,000); in the data active = inhibition above about 33%
Target sequence (P03206 whole entry, looked up): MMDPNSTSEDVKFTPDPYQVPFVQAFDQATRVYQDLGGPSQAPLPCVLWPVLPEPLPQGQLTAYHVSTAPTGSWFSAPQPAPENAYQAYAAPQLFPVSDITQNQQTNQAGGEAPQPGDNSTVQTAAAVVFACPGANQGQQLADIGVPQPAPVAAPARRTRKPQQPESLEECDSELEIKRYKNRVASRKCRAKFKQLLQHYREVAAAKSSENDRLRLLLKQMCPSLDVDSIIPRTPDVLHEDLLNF
NR3A LBD binder – binders of NR3A ligand-binding domain, primary screen, biophysical, differential scanning fluorimetry, uHTS. Glutamate receptor ionotropic, NMDA 3A (GRIN3A) ligand-binding domain. Tm shift relative to glycine control, % at 25 µM. actives 2.5% (n = 340,000). NR3A LBD differential scanning fluorimetry, Tm shift; 0% = protein alone, 100% = glycine-bound protein;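 active = melting temperature shift of at least 10% of the positive control shift, at one fixed dose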
FGF22 binding – binders of human FGF22 protein, primary screen, FGF22 synaptogenesis inhibitor project, biophysical, thermal shift, single point; Fibroblast growth factor 22 (Homo sapiens), Q9HCT0; recombinant FGF22 thermal shift, SYPRO orange fluorescence; percent of sucrose octasulfate shift, DMSO zero; activity (Tm shift, normalised), % at 9.99 µM; actives 1.5% (n = 340,000); AID 651658, 2012;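 active = mean Tm shift, scaled 0 neutral to 100 positive control, at about 1.3% or above, every replicate too, limit read from the data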
Target sequence (Q9HCT0 whole entry, looked up): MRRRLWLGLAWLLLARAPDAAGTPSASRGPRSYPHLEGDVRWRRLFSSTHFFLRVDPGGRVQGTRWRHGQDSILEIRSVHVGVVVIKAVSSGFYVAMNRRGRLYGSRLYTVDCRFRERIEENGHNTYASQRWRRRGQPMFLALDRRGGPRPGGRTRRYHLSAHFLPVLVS
NS3 helicase cf – HCV NS3 helicase inhibitors, retest, confirmation, biochemical, Cy5 molecular beacon fluorescence, triplicate; shares compounds with NS3 helicase inh; NS3 helicase DNA unwinding; inhibition, % at 10.9 µM; actives 31% (n = 1,600);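 active = inhibition above the mean of all tested compounds plus 3 SD, cutoff set per campaign, cut at about 36% in these data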
DNA FID counter-2 – compounds displacing fluorescent DNA intercalator, artefact control for HCV NS3 helicase inhibitor project, biochemical, FID fluorescence, triplicate. inhibition, % at 7.9 µM. actives 4% (n = 1,600). shares compounds with NS3 helicase inh. DNA fluorescent intercalator displacement. AID 1945, 2009;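 note: higher means more displacement of ethidium bromide from the DNA hairpin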
FID counter DR – compounds displacing fluorescent intercalator from DNA, dose response, counter-screen for HCV NS3 helicase inhibitor project, biochemical, fluorescence; shares compounds with NS3 helicase inh; fluorescent intercalator displacement from DNA; IC50, µM; 120 tested, under 10 active; AID 2172, 2009; call rule not given here
Zta DNA confirm – EBV Zta binding to ZRE DNA, inhibitors, confirmation, biochemical, fluorescence polarization, triplicate. shares compounds with ZTA counter. inhibition, % at 11.1 µM. actives 30% (n = 320). AID 2361, 2010;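 active = mean inhibition across triplicate runs above the hit threshold derived for the original primary screen, cut at about 33% in these data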
EBNA1 counter – EBNA-1 DNA-binding inhibition, counter-screen for ZTA inhibitor project, biochemical, fluorescence polarization; shares compounds with ZTA counter; inhibition, % at 14.8 µM; 320 tested, under 10 active; call rule not given here
Numbers stand for hits; . = inactive; / = no result given; + = active, no number. This is a sample that favours compounds with a hit; in the whole collection about 3.6% have one here. Cut-off read from the data, not from the text of the source, unless noted: active = inhibition above about 37%; inactive = the rest.

SMILES | NS3 helicase inh | EBNA-1 inh | DNA FID counter-1 | ZTA counter | NR3A LBD binder | FGF22 binding | NS3 helicase cf | DNA FID counter-2 | others
COc1ccc(N2Cc3ccc(C(=O)N/N=C\c4ccc(O)cc4O)cc3C2)cc1 | 39.8 | . | . | . | / | / | . | .
COc1ccc(/C=N/NC(=O)c2cccc(NC(=O)c3ccccc3Cl)c2)cc1 | 61 | . | . | . | . | . | . | .
NC(=O)c1cc(C(=O)c2cccc(Cl)c2Cl)c[nH]1 | . | . | . | . | . | . | / | /
N#Cc1ccc(-c2ccc3c(c2)[C@H]2[C@H](CCN2C(=O)c2ccccc2F)[C@@H](CO)N3)cc1 | / | / | / | / | / | . | / | /
O=C1c2ccccc2-c2onc3ccc(NCc4ccco4)c1c23 | 41 | . | . | 83 | . | / | . | . | Zta DNA confirm=46;EBNA1 counter=.
OCCNc1c2ccccc2nc2c(F)c(F)c(F)c(F)c12 | . | . | . | . | . | / | / | /
O=C(O)c1ccc2c(c1)C(=O)/C(=C\c1ccco1)C2=O | 62 | . | . | 62 | . | . | . | . | Zta DNA confirm=63;EBNA1 counter=.
COc1ccc(C(=O)C[n+]2ccc(-c3nnc4n3CCC4)cc2)cc1 | . | . | . | . | . | / | / | /
COc1cccc(-c2cnc3c(c2)C(=O)N([C@@H](C)CO)C[C@@H](C)[C@H](CN(C)Cc2ccc(C(=O)O)cc2)O3)c1 | / | / | / | / | / | . | / | /
Cc1ccc(/C=C2/C(=O)c3ccc(C(=O)O)cc3C2=O)o1 | . | / | . | / | . | . | / | /
C[C@@H]1CN([C@@H](C)CO)C(=O)c2cc(NC(=O)Nc3ccc(C(F)(F)F)cc3)ccc2O[C@@H](C)CCCCO[C@@H]1CN(C)Cc1ccc2c(c1)OCO2 | / | / | / | / | / | . | / | /
CC1(C)Cc2nc3sc(C(=O)O)c(N)c3cc2CS1 | 48 | . | . | . | / | / | . | .
COc1cccc(NS(=O)(=O)c2ccc3c(c2)C2C=CCC2C(c2ccc(C(=O)O)cc2)N3)c1 (configuration not stated) | 43 | . | . | 38 | . | / | 52 | 42 | Zta DNA confirm=.;EBNA1 counter=.
CCN(CC)C(=O)CSC1=N/C(=C/c2ccco2)C(=O)N1c1ccc(OC)c(Cl)c1 | 38.2 | . | . | . | . | . | . | .
COc1ccc(C2C(C#N)=C(N)Oc3cc4c(cc32)OCO4)cc1 (configuration not stated) | 39.8 | . | . | . | . | / | . | .
O=C(c1ccc2c(c1)OCO2)N1CC[C@@H]2[C@@H](CO)Nc3ccc(-c4ccccc4)cc3[C@@H]21 | / | / | / | / | / | . | / | /
C=CCOc1c(Cl)cc(CNc2ccc(N(C)C)cc2)cc1OC | 51 | + | . | + | . | / | . | .
COC/C=C/C1=CC2=CC(=O)C(C)(OC(=O)c3cnc4ccccc4n3)C(=O)C2=CN1C1CCCCC1 (configuration not stated) | 38 | . | . | . | / | / | . | .
Cc1cc(C)nc(NS(=O)(=O)c2ccc(NC(=O)c3ccc(S(=O)(=O)N(C)C)cc3)cc2)n1 | . | . | . | . | . | . | / | /
Cc1cccc(Nc2ccc([N+](=O)[O-])cc2C(=O)O)c1 | 37 | . | . | . | . | . | 66 | .
COc1ccc(N=C2SC(CC(=O)Nc3ccccc3OC)C(=O)N2Cc2ccco2)cc1 (configuration not stated) | 40.9 | . | . | . | . | / | . | .
C[C@@H]1CN([C@H](C)CO)C(=O)Cc2cc(NS(C)(=O)=O)ccc2O[C@@H]1CN(C)S(=O)(=O)c1cn(C)cn1 | / | / | / | / | / | . | / | /
COc1ccc(CCNC(=O)c2cc3c(=O)n4cccc(C)c4nc3n(Cc3ccco3)c2=N)cc1OC | 38 | . | . | . | . | . | . | .
Cc1ccc(NC(=O)CN2C(=O)N/C(=C/c3ccco3)C2=O)cc1 | 39 | . | . | . | . | / | . | .
C=CCSc1n[nH]c(-c2ccc(OC)cc2)n1 | 39 | . | . | . | . | / | . | .
SMILES | NS3 helicase inh | EBNA-1 inh | DNA FID counter-1 | ZTA counter | NR3A LBD binder | FGF22 binding | NS3 helicase cf | DNA FID counter-2 | others
CCOc1ccccc1OCC(=O)Nc1nc2ccccc2[nH]1 | . | . | . | . | . | . | / | /
Cc1c2ccccc2nc2c(F)c(NCCO)c(F)c(F)c12 | 39.3 | . | . | . | . | / | . | .
O=[N+]([O-])c1ccc(CNc2ccc(Cl)cc2)s1 | . | . | . | . | . | . | / | /
O=C1/C(=C/C=C/c2ccco2)SC(=S)N1c1ccc(O)cc1 | 51 | . | . | . | . | . | 91 | . | FID counter DR=.
CC1=NN(c2cccc(C(=O)O)c2)C(=O)/C1=C\C=C\c1ccco1 | 42 | . | . | 70 | . | / | 76 | . | Zta DNA confirm=67;EBNA1 counter=.
O=C(/C=C/c1ccccc1)c1cc(Br)ccc(=O)c1O | . | . | . | . | . | / | / | /
CC1CCCc2sc3nc(NCc4ccco4)n4ncnc4c3c21 (configuration not stated) | . | . | . | . | . | / | / | /
CCOC(=O)c1ccc(NC(=O)c2ccccc2)cc1 | . | . | . | . | . | . | / | /

Bioassay records (PubChem)
